Measured values published in ChEMBL document CHEMBL1125357, “Gonadotropin-releasing hormone antagonists with N omega-triazolylornithine, -lysine, or -p-aminophenylalanine residues at positions 5 and 6” (J Med Chem, 1992).
pKd: −log10 of the molar value. Non-standard residues stand in square brackets, D forms with d. Residues, ends and D or L forms follow the SMILES beside them. *: point of attachment. dNva(5-oxo-5-(4-MeOPh)) = COc1ccc(C(=O)CC[C@@H](N)C(=O)O)cc1; Triazol3yl(1,2,4-5-NH2) = Nc1nc(*)n[nH]1; dPhe(4-Cl) = N[C@H](Cc1ccc(Cl)cc1)C(=O)O; d2Nal = N[C@H](Cc1ccc2ccccc2c1)C(=O)O; Lys(iPr) = CC(C)NCCCC[C@H](N)C(=O)O; d3Pal = N[C@H](Cc1cccnc1)C(=O)O; Nicotinoyl = O=C(c1cccnc1)*; dOrn = NCCC[C@@H](N)C(=O)O; Orn = NCCC[C@H](N)C(=O)O

Columns and labels:
[1] = Retention time of the compound; type: ADME
Outline: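 Peptide (0.5 mg/mL, 10 μL) was loaded in TEAP pH 7.0/CH3CN (76/24), acidified with H3PO4 where insoluble. Elution used a 30-48% CH3CN gradient over 30 min at 1.5 mL/min. Retention time is reported in minutes.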

[2] = target: T1, Gonadotropin-releasing hormone receptor (Homo sapiens, UniProt P30968); assay: The binding affinity towards Gonadotropin-releasing hormone receptor
T1 sequence (P30968 whole entry): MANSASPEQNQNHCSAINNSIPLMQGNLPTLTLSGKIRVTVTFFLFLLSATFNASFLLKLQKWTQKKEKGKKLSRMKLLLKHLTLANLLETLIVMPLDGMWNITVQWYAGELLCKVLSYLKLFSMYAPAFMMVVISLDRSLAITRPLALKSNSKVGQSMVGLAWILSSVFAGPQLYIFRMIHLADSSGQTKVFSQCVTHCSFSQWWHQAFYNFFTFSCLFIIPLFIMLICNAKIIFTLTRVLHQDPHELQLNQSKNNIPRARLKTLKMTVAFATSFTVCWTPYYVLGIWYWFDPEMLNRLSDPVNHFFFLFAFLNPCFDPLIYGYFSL

For CC(=O)N[C@H](Cc1ccc2ccccc2c1)C(=O)N[C@H](Cc1ccc(Cl)cc1)C(=O)N[C@H](Cc1cccnc1)C(=O)N[C@@H](CO)C(=O)N[C@@H](CCCCNc1n[nH]c(N)n1)C(=O)N[C@H](CCCCNc1n[nH]c(N)n1)C(=O)N[C@@H](CC(C)C)C(=O)N[C@@H](CCCCNC(C)C)C(=O)N1CCC[C@H]1C(=O)NCC(N)=O, the RT [1] was 5.53 min and the pKd [2] was 9.07.
With CC(=O)N[C@H](Cc1ccc2ccccc2c1)C(=O)N[C@H](Cc1ccc(Cl)cc1)C(=O)N[C@H](Cc1cccnc1)C(=O)N[C@@H](CO)C(=O)N[C@@H](CCCNC(=N)N)C(=O)N[C@H](Cc1cccnc1)C(=O)N[C@@H](CC(C)C)C(=O)N[C@@H](CCCNC(=N)N)C(=O)N1CCC[C@H]1C(=O)N[C@H](C)C(N)=O the RT [1] was 14.1 min and the pKd [2] was 9.62.
For CC(=O)N[C@H](Cc1ccc2ccccc2c1)C(=O)N[C@H](Cc1ccc(Cl)cc1)C(=O)N[C@H](Cc1cccnc1)C(=O)N[C@@H](CO)C(=O)N[C@@H](CCCCNC(=O)c1cccnc1)C(=O)N[C@H](CCCCNC(=O)c1cccnc1)C(=O)N[C@@H](CC(C)C)C(=O)N[C@@H](CCCCNC(C)C)C(=O)N1CCC[C@H]1C(=O)N[C@H](C)C(N)=O (Ac-[d2Nal][dPhe(4-Cl)][d3Pal]SK(Nicotinoyl)[dK](Nicotinoyl)L[Lys(iPr)]P[dA]-NH2), the RT [1] was 13.6 min and the pKd [2] was 9.46.
Work on CC(=O)N[C@H](Cc1ccc2ccccc2c1)C(=O)N[C@H](Cc1ccc(Cl)cc1)C(=O)N[C@H](Cc1cccnc1)C(=O)N[C@@H](CO)C(=O)N[C@@H](CCCCNc1n[nH]c(N)n1)C(=O)N[C@H](CCCCNc1n[nH]c(N)n1)C(=O)N[C@@H](CC(C)C)C(=O)N[C@@H](CCCCNC(C)C)C(=O)N1CCC[C@H]1C(=O)N[C@H](C)C(N)=O (Ac-[d2Nal][dPhe(4-Cl)][d3Pal]SK(Triazol3yl(1,2,4-5-NH2))[dK](Triazol3yl(1,2,4-5-NH2))L[Lys(iPr)]P[dA]-NH2) yielded an RT [1] of 7.08 min and a pKd [2] of 9.32.
Molecule COc1ccc(C(=O)CC[C@@H](NC(=O)[C@H](CCCN=C(N)N)NC(=O)[C@H](CO)NC(=O)[C@@H](Cc2cccnc2)NC(=O)[C@@H](Cc2ccc(Cl)cc2)NC(=O)[C@@H](Cc2ccc3ccccc3c2)NC(C)=O)C(=O)N[C@@H](CC(C)C)C(=O)N[C@@H](CCCN=C(N)N)C(=O)N2CCC[C@H]2C(=O)N[C@H](C)C(N)=O)cc1 (Ac-[d2Nal][dPhe(4-Cl)][d3Pal]SR[dNva(5-oxo-5-(4-MeOPh))]LRP[dA]-NH2) has an RT [1] of 22.8 min and a pKd [2] of 9.17.
In the case of CC(=O)N[C@H](Cc1ccc2ccccc2c1)C(=O)N[C@H](Cc1ccc(Cl)cc1)C(=O)N[C@H](Cc1cccnc1)C(=O)N[C@@H](CO)C(=O)N[C@@H](CCCNc1n[nH]c(N)n1)C(=O)N[C@H](CCCNc1n[nH]c(N)n1)C(=O)N[C@@H](CC(C)C)C(=O)N[C@@H](CCCCNC(C)C)C(=O)N1CCC[C@H]1C(=O)N[C@H](C)C(N)=O (Ac-[d2Nal][dPhe(4-Cl)][d3Pal]S[Orn](Triazol3yl(1,2,4-5-NH2))[dOrn](Triazol3yl(1,2,4-5-NH2))L[Lys(iPr)]P[dA]-NH2), the RT [1] was 6.2 min and the pKd [2] was 9.68.
